TRPC6 activator: activates the mouse TRPC6 cation channel; Q61143; HEK293-TRPC6 membrane potential dye fluorescence; active compounds read high; B-score at 10 µM; 310,000 compounds, 0.13% hits;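 active = B-score of the integrated fluorescence ratio above library mean plus 3 SD, and starting fluorescence ratio within library mean plus 5 SD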;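 also: higher score means more depolarization so channel activation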
Target sequence (Q61143 whole entry, looked up): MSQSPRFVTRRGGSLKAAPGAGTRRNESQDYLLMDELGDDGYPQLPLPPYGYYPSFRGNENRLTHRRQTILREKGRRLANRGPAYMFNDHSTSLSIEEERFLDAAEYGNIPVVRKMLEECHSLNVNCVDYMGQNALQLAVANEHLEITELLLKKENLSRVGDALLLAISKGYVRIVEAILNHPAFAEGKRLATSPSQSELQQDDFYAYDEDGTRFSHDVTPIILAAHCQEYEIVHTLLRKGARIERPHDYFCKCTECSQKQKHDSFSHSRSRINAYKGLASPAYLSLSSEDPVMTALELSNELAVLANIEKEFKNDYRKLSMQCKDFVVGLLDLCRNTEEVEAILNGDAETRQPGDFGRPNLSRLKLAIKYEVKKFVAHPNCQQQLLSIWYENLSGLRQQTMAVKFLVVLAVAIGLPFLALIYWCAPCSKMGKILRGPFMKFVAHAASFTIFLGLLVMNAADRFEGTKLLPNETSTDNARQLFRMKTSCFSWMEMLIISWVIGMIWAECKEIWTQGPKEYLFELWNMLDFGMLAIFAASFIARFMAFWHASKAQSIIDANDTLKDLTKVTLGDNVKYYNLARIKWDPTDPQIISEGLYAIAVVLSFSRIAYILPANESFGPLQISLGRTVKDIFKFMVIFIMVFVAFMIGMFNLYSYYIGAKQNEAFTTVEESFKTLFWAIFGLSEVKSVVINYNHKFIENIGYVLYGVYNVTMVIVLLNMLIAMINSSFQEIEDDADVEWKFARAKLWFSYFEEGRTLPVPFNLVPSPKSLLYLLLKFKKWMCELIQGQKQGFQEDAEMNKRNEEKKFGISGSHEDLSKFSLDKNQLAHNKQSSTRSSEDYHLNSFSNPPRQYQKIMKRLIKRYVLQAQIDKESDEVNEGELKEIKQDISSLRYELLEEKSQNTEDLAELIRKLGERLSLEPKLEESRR
TRPC6 inh: mouse TRPC6 channel inhibition. 310,000 compounds, 1.1% hits. Q61143. HEK293-TRPC6, membrane potential dye, ACh-evoked depolarization; active compounds read low. AID 2553. B-score at 10 µM;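 active = B-score under library mean minus 3 SD, initial fluorescence not abnormally high, positive integrated signal ratio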;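 also: B-score derived from integrated fluorescence ratio over the kinetic read; more negative B-score means stronger inhibition of depolarization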
TRPC4 agonist: opens the mouse TRPC4 cation channel | Q9QUQ5 | HEK293 TRPC4beta/mu-opioid, Fluo4 calcium fluorescence; active compounds read high | B-score at 10 µM | 310,000 compounds, 0.49% hits | AID 2237;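 active = B-score above 5 SD of library B-scores, and initial fluorescence ratio not above library mean plus 5 SD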;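 also: positive B-score marks a calcium rise read as TRPC4 activation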
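Incubation: 45 min room-temperature Fluo4 loading, 110 s read / System: HEK293 cells stably co-expressing mouse TRPC4beta and mu-opioid receptor / Signal: Fluo4 fluorescence, kinetic / Control set: buffer (low) and maximal DAMGO (high) / Measure: integrated baseline-normalised fluorescence ratio, converted to per-well B score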
TRPC4 potent: TRPC4 (mouse) allosteric potentiation | HEK293 TRPC4beta/mu-opioid, DAMGO EC20, Fluo-4 Ca2+ flux; active compounds read high | B-score at 10 µM | 310,000 compounds, 0.42% hits | AID 2227 | Q9QUQ5;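 active = B-score of calcium response area above 5 SD of library B-scores, with initial fluorescence ratio within 5 SD of library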;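 also: B-score of integrated fluorescence ratio over time as area under calcium response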
TRPC4 block: blocks the mouse TRPC4 cation channel. Q9QUQ5. HEK293 TRPC4beta/mu-opioid, DAMGO-evoked Fluo4 calcium flux; active compounds read low. B-score at 10 µM. 300,000 compounds, 0.39% hits;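 active = B-score over 3 SD under the library average, no early fluorescence shift, positive overall ratio signal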
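Assay system – HEK293 line stably carrying TRPC4beta and mu-opioid receptor · Doses – single dose · Detection – Fluo4 calcium-dye fluorescence, kinetic read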
TRPC4 spec 2: second selectivity test of TRPC6 inhibitors: effect on mouse TRPC4. AID 2776. inhibition, % at 10 µM. 920 compounds, 42% hits. HEK293 TRPC4/MOR, membrane potential dye fluorescence; channel activated by saturating DAMGO dose. shares compounds with TRPC6 inh;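 active = compounds whose fluorescence signal differed from control wells by over 3 SD, either direction, in both duplicate plates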
TRPC4 spec: selectivity of TRPC6 inhibitors: effect on mouse TRPC4 | shares compounds with TRPC6 inh | HEK293 TRPC4/mu-opioid, membrane potential fluorescence | activity change, negative = inhibition, % at 10 µM | 920 compounds, 61% hits | AID 2777;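 active = rise or fall in signal beyond 3 SD of buffer-only wells in both replicate plates, either sign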;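 also: integrated kinetic ratio of fluorescence range over baseline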
HEK293 MPD ctr 2-1: second counter-screen for TRPC6 inhibitors: parental HEK293 cells. signal change vs control, % at 10 µM. shares compounds with TRPC6 inh. 920 compounds, 31% hits. parental HEK293 membrane potential dye fluorescence; maximal acetylcholine challenge after compound addition;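 active = membrane potential signal moving either way by over 3 SD of the maximum-effect control, in both duplicate plates, meaning non-specific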
HEK293 MPD ctr-1: checks TRPC6 inhibitor effects in parental HEK293 cells; shares compounds with TRPC6 inh; parental HEK293 membrane potential dye fluorescence; membrane potential signal change, % at 10 µM; 920 compounds, 60% hits;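 active = membrane potential signal shifting up or down by more than 3 SD of buffer-only wells, on both duplicate plates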
HEK293 MPD ctr-2: parental HEK293 nonspecific activity of TRPC6 modulators. shares compounds with TRPC6 inh. membrane potential dye fluorescence. membrane potential signal change, % at 10 µM. 2,400 compounds, 51% hits. AID 488924;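 active = membrane potential signal moves up or down beyond 5 SD from buffer-only wells, on both duplicate plates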
HEK293 MPD ctr 2-2: second check of TRPC6 modulator effects in parental HEK293 cells; shares compounds with TRPC6 inh; membrane potential dye fluorescence; after compound, maximal acetylcholine stimulation; inhibition, % at 10 µM; 2,400 compounds, 14% hits; AID 488926;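 active = membrane potential signal drops by more than 5 SD from the mean control signal, in both duplicate plates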;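 also: plate controls were acetylcholine ECmax control wells for no effect and buffer only wells for full effect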
TRPC4 ctr mod: mouse TRPC4 off-target activity of TRPC6 modulators | shares compounds with TRPC6 inh | HEK293 TRPC4/mu-opioid, membrane potential fluorescence | percent change from control (negative = decrease, positive = increase), % at 10 µM | 2,400 compounds, 69% hits | AID 488927;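 active = membrane potential signal moved up or down beyond 5 SD of buffer control wells, in both duplicate plates, actives on both sides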;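 also: plate controls were assay buffer wells for no effect and DAMGO maximal-effect wells for full effect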
TRPC4/MOR inh 2: second selectivity test of TRPC6 modulators against mouse TRPC4; shares compounds with TRPC6 inh; HEK293 TRPC4/mu-opioid, membrane potential dye fluorescence; stimulated with maximal-effect DAMGO; inhibition, % at 10 µM; 2,400 compounds, 55% hits; AID 488928;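 active = drop in membrane potential signal beyond 5 SD of the control wells in both duplicate plates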;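 also: TRPC4 counter screen for TRPC6 hits run under conditions tuned for TRPC6 not TRPC4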
TRPC6 inh conf: mouse TRPC6 inhibitor confirmation | inhibition, % at 10 µM | 3,300 compounds, 43% hits | HEK293-TRPC6, membrane potential dye, ACh-evoked depolarization | shares compounds with TRPC6 inh | AID 488960;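 active = fluorescence ratio falls more than 5 SD below the full-stimulation control mean, in both duplicate runs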;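 also: integrated fluorescence ratio of peak minus minimum over baseline after agonist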
TRPC6 act confirm: confirmation of mouse TRPC6 activators | shares compounds with TRPC6 inh | activation, % at 10 µM | AID 488961 | 2,800 compounds, 11% hits | HEK293-TRPC6 membrane potential dye fluorescence, FDSS;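 active = ratio signal rise beyond 5 SD above unstimulated control wells' mean, seen in both duplicate runs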;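 also: plate controls were buffer EC0 wells for no effect and acetylcholine ECmax response for full effect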
* hit, by the source's call; i = inactive; x = not tested or not shown; ! = a repeat was not active. The list is not random: actives were taken first. Their share in the collection is about 2.3%.

SMILES	TRPC6 activator	TRPC6 inh	TRPC4 agonist	TRPC4 potent	TRPC4 block	HEK293 MPD ctr-2	HEK293 MPD ctr 2-2	TRPC4 ctr mod	TRPC4/MOR inh 2	TRPC6 inh conf	TRPC6 act confirm	others
CSCCC(NC(=O)c1ccco1)C(=O)N1CCN(Cc2ccccc2)CC1 (stereo unspecified)	i	i	i	i	i	x	x	x	x	x	x
CCOc1ccc(-c2c[n+]3c(n2-c2ccccc2)CCCCC3)cc1	i	-5*	i	i	i	i	i	i	i	i	i
CCN(CC)c1ccc(/C=N\NC(=O)c2cccc3cc[nH]c23)cc1	i	-5.67*	i	i	i	i	i	-12.5%*	54.5%*	i	i
Cc1ccc(NC(=O)[C@@H](CC(C)C)NC(=O)[C@@H]2Cc3ccccc3CN2)cc1	i	-5.09*	i	i	i	i	i	i	46.5%*	65.5%*	i
COC(=O)c1ccc(N2CN=C(c3ccc(C)cc3)NC2=S)cc1	i	i	i	i	i	x	x	x	x	x	x
CCCCSc1nc2sc3c(c2c(=O)n1-c1ccccc1)CCN(C)C3	i	i	i	i	i	x	x	x	x	x	x
COc1ccc(NC(=S)N(CCCN2CCC(C)CC2)Cc2cccs2)cc1Cl	i	-5.99*	i	i	i	i	i	i	84.5%*	48.5%*	i
COc1ccc(S(=O)(=O)NNC(=O)Nc2ccc(F)cc2)cc1	i	i	i	i	i	x	x	x	x	x	x
CN(CC(=O)Nc1ccc(Cl)cc1)C(=O)CCc1ccccc1	i	i	i	i	i	x	x	x	x	x	x
CC(=O)c1sc2nsc(SCCN3CCCC3)c2c1N	i	-5.16*	i	i	i	232.5%*	i	i	35.5%*	i	x
Cc1cc(N2CCN(C)CC2)ccc1NC(=O)c1ccc(-c2ccc(Cl)cc2)o1	i	-9.02*	50*	i	i	x	x	x	x	66.7%*	i	TRPC4 spec 2=16.0%*;TRPC4 spec=2.7%*;HEK293 MPD ctr 2-1=i;HEK293 MPD ctr-1=-334.0%*
Cc1cccn2c(=O)c3cc(C(=O)NCCN4CCOCC4)c(=N)n(CCCN4CCOCC4)c3nc12	i	-5.05*	i	i	i	189.0%*	164.0%*	32.0%*	46.5%*	61.0%*	x
Cc1nn(CC(=O)O)c(C)c1Cl	i	-11.5*	i	i	i	i	i	i	i	i	i
COc1ccc([N+](=O)[O-])cc1N(CC(O)CN(CC(C)C)CC(C)C)S(=O)(=O)c1ccccc1 (stereo unspecified)	i	i	i	i	i	x	x	x	x	x	x
Cc1ccc(Nc2nc(N3CCOCC3)c3ccccc3n2)cc1	i	-5.26*	i	i	i	i	i	-21.5%*	55.0%*	i	i
CCOc1ccc(CNCCc2ccc(S(N)(=O)=O)cc2)cc1	i	i	i	i	i	x	x	x	x	x	x
COc1ccccc1/C=C/C=C1N=C(/C=C/c2ccc(Cl)cc2)OC/1=O	i	-5.9*	i	i	i	554.5%*	i	31.5%*	i	i	x
Cc1cccc(-n2nc(C(=O)c3ccco3)cc(-c3nc4ccccc4[nH]3)c2=N)c1	i	-5.39*	i	i	i	i	i	20.0%*	45.0%*	i	i
O=C(c1ccc(COc2ccccc2Cl)o1)N1CCCC1	i	i	i	i	i	x	x	x	x	x	x
Cc1ccccc1C(=O)Nc1cccc(NC(=S)NC(=O)c2cccs2)c1	i	i	i	i	i	x	x	x	x	x	x
NC(=O)CCN1CCN(Cc2nc(C(c3ccccc3)c3ccccc3)no2)CC1	i	-7.91*	i	i	i	x	x	x	x	i	i	TRPC4 spec 2=i;TRPC4 spec=i;HEK293 MPD ctr 2-1=i;HEK293 MPD ctr-1=i
O=C(O)Cn1c(O)c(C=Nc2ccccc2)sc1=S	i	-11.6*!	i	i	i	x	x	x	x	i	i	TRPC4 spec 2=i;TRPC4 spec=i;HEK293 MPD ctr 2-1=i;HEK293 MPD ctr-1=i
Cn1c(CCN2CCCCC2)nc2cc(NC(=O)COc3ccc(Cl)cc3)ccc21	i	i	i	i	i	x	x	x	x	x	x
CCOc1ccccc1Nc1cc(C)nc2ccc(C)cc12	i	-7.7*	i	i	i	x	x	x	x	61.5%*	i	TRPC4 spec 2=46.5%*;TRPC4 spec=-12.6%*;HEK293 MPD ctr 2-1=i;HEK293 MPD ctr-1=-209.0%*
CC1Cc2ccccc2N1C(=O)c1ccc(N2CCCC2)c([N+](=O)[O-])c1 (stereo unspecified)	i	i	i	i	i	x	x	x	x	x	x
SMILES	TRPC6 activator	TRPC6 inh	TRPC4 agonist	TRPC4 potent	TRPC4 block	HEK293 MPD ctr-2	HEK293 MPD ctr 2-2	TRPC4 ctr mod	TRPC4/MOR inh 2	TRPC6 inh conf	TRPC6 act confirm	others
Cc1ccnc2c1ccc1ccccc12	i	-6.51*	i	i	i	i	i	i	i	i	i
Cc1cc(Br)cc2c1NC(=O)C2(c1c(C)n(C)n(-c2ccccc2)c1=O)c1c(C)n(C)n(-c2ccccc2)c1=O	i	i	i	i	i	x	x	x	x	x	x
CC1CCN(S(=O)(=O)c2ccc(Cl)cc2Br)CC1	i	i	i	i	i	x	x	x	x	x	x
CC[n+]1c(C)sc2c3ccsc3ccc21	i	-6.33*	i	i	i	-184.5%*	i	-32.5%*	i	i	i
CCN(CC)CCNC(=O)c1ccc(NC(=O)c2ccc3c(c2)CCC3)cc1	11.6*	-9.48*	i	i	i	217.0%*	i	29.0%*	i	69.0%*	160.0%*
Cc1nn(C)cc1C(C(=O)NC1CCCCC1)N(C(=O)Cc1cccs1)c1ccc(F)cc1 (stereo unspecified)	i	i	i	i	i	x	x	x	x	x	x

Compound activity deposited in PubChem by Johns Hopkins Ion Channel Center.
